Laboratory results reported in ChEMBL document CHEMBL3085669, “Design, synthesis and structure-activity relationship of novel Relacin analogs as inhibitors of Rel proteins” (Eur J Med Chem, 2013).
Activity calls are given as the source filed them. The rule behind the calls is not given here.

Columns and labels:
Escherichia coli [1] = test: Inhibition of Escherichia coli relA assessed as inhibition of (p)ppGpp synthesis at 1 mM by autoradiography in presence of [alpha32]GTP
How it was run: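 Purified E. coli RelA assayed in vitro with inhibitor at 1 mM.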

Deinococcus radiodurans = test: Inhibition of Deinococcus radiodurans rel/spo assessed as inhibition of (p)ppGpp synthesis by autoradiography in presence of [alpha32]GTP
How it was run: (§1)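 Cell-free assay on purified Rel enzymes (Rel/Spo from D. radiodurans, RelA from E. coli), with inhibitor tested across varying concentrations.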

Bacillus subtilis = test: Inhibition of Bacillus subtilis relA assessed as reduction in (p)ppGpp level at 2 mM incubated for 15 mins prior to SHX addition measured after 5 to 10 mins by autoradiography
How it was run: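 B. subtilis cells grown with inhibitor at 2 mM. Stringent response then induced by adding serine hydroxamate, and intracellular (p)ppGpp measured afterwards.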

Escherichia coli [2] = test: Inhibition of Escherichia coli relA assessed as inhibition of (p)ppGpp synthesis by autoradiography in presence of [alpha32]GTP; how it was run: as §1

Compound | inhibition (Escherichia coli [1]) [%] | inhibition (Deinococcus radiodurans) | inhibition (Bacillus subtilis) | inhibition (Escherichia coli [2])
CC(C)C(=O)Nc1nc2c(ncn2[C@H]2C[C@H](OC(=O)N[C@@H](CCC(=O)O)C(=O)O)[C@@H](COC(=O)NCC(=O)O)O2)c(=O)[nH]1 | 50.4 |  |  | 
CC(C)C(=O)Nc1nc2c(ncn2[C@H]2C[C@H](OC(=O)NC(CCC(=O)O)C(=O)NC(CCC(=O)O)C(=O)O)[C@@H](COC(=O)NC(CCC(=O)O)C(=O)NC(CCC(=O)O)C(=O)O)O2)c(=O)[nH]1 (stereo partly drawn) | 80.4 | Dose-dependent effect | Active | Dose-dependent effect
CC(C)C(=O)Nc1nc2c(ncn2[C@H]2C[C@H](OC(=O)NCC(=O)O)[C@@H](COC(=O)NCC(=O)O)O2)c(=O)[nH]1 | 51.1 |  | Active | 
CC(C)C(=O)Nc1nc2c(ncn2[C@H]2C[C@H](OC(=O)NCCN(C)C)[C@@H](COC(=O)NCCN(C)C)O2)c(=O)[nH]1 | 31.2 |  |  | 
CC(C)C(=O)Nc1nc2c(ncn2[C@H]2C[C@H](OC(=O)NCC(=O)O)[C@@H](COC(=O)N[C@@H](CCC(=O)O)C(=O)O)O2)c(=O)[nH]1 | 52.1 |  |  | 
CC(C)C(=O)Nc1nc2c(ncn2[C@H]2C[C@H](OC(=O)N(CCCN(C)C)CCCN(C)C)[C@@H](COC(=O)N(CCCN(C)C)CCCN(C)C)O2)c(=O)[nH]1 | 12 |  |  | 
CC(C)C(=O)Nc1nc2c(ncn2[C@H]2C[C@H](OC(=O)NCC(=O)NCC(=O)O)[C@@H](COC(=O)NCC(=O)NCC(=O)O)O2)c(=O)[nH]1 | 66.3 |  |  | 
CC(C)C(=O)Nc1nc2c(ncn2[C@H]2C[C@H](OC(=O)NC(CCC(=O)O)C(=O)O)[C@@H](COC(=O)N[C@@H](CCC(=O)O)C(=O)O)O2)c(=O)[nH]1 (stereo partly drawn) | 50.6 |  |  | 
CC(C)C(=O)Nc1nc2c(ncn2[C@H]2C[C@H](OC(=O)NCCCCCC(=O)O)[C@@H](COC(=O)NCCCCCC(=O)O)O2)c(=O)[nH]1 | 25.6 |  |  | 
